# Experimental data gathered from unrelated publications.
# Lines come from different studies, so protocols differ.
# Target: Beta-adrenergic receptor kinase 1 (GRK2, Homo sapiens, UniProt P25098)
# One construct used (P25098 1-689): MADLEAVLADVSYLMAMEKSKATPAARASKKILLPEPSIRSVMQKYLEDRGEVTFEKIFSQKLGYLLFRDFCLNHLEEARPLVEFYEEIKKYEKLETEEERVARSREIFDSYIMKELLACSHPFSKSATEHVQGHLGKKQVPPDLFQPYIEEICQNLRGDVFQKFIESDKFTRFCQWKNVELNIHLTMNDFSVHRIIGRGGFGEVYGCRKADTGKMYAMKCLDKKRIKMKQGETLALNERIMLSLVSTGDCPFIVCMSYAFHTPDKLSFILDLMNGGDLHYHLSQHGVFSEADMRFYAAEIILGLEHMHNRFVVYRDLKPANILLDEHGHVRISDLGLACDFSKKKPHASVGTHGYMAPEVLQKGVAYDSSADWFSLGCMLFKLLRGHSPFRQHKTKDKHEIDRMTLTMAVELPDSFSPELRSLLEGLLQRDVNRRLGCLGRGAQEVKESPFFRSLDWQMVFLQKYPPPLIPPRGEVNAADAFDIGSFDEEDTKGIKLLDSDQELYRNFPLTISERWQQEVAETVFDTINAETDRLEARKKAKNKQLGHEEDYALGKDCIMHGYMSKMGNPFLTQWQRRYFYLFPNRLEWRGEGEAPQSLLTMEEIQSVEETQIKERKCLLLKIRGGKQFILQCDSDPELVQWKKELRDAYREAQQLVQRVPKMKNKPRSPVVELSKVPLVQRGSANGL
Structure (SMILES),read-out,mode,method,concentration,quantity,value
N[C@H]1CCN(c2nccc(-c3cnn4ncccc34)n2)C1,binding,,competition with immobilised ligand,1 µM,remaining binding,80%
O=C(Nc1cccnn1)N1CC(C/C=C/c2cncc(Oc3ccc(C(F)(F)F)cn3)n2)C1,cell-free assay,,competition with immobilised ligand,1 µM,remaining binding,96%
COc1cc(Cl)c(C(=O)N[C@@H](CN[C@H]2CC[C@@H](N)CC2)Cc2ccc(C#N)cc2)cc1-c1ccc(CN[C@H](C)c2ccc(C)cc2)o1,enzyme activity,inhibitor,,1 µM,remaining activity,105%
Cc1sc(C(=O)NC2COC2)cc1-n1cc(NC(=O)Nc2c(F)cccc2Cl)cn1,enzyme activity,inhibitor,,10 µM,remaining activity,106%
C[C@H](NC(=O)c1cnc2n1[C@](C)(Cc1ccc(C#N)cc1)C(=O)N2c1cc(Cl)c(F)c(Cl)c1)C(=O)NC1(c2ccccn2)CC1,cell-free assay,,competition with immobilised ligand,1 µM,remaining binding,100%
Cc1cc(NC(=O)c2cccc3cc(-c4cccc5[nH]nc(N)c45)ccc23)ccc1F,enzyme activity,inhibitor,,0.1 µM,activity vs control,73%
CCCCNc1ncc2c(-c3ccc(F)cc3)nn(C[C@H]3CC[C@H](N)CC3)c2n1,target engagement in cells,inhibitor,chemoproteomics,20 mM,inhibition,-6.2%
COc1cc2ncnc(Nc3ccc(Oc4ccccc4)c(C)c3C)c2cc1OC,enzyme activity,inhibitor,,1 µM,inhibition,-2%
O=C1Nc2ccc(Cl)cc2C1=Cc1cc(Cl)c(O)c(Cl)c1,cell-free assay,,,0.5 µM,remaining signal,93.4%
CC(C)(C)c1nc(-c2cccc(NS(=O)(=O)c3c(F)cccc3F)c2F)c(-c2ccnc(N)n2)s1,enzyme activity,inhibitor,radiometric,1 µM,remaining activity,95%
CCc1ccccc1C(=O)Nc1n[nH]c2c(C)c(F)c(C3C(C#N)=C(C)N(C)C(C)=C3C#N)cc12,cell-free assay,,competition with immobilised ligand,1 µM,remaining binding,100%
N#CCCc1ccc2c(c1)-c1[nH]c3ccc([N+](=O)[O-])cc3c1CC(=O)N2,cell-free assay,,,0.5 µM,remaining signal,96.4%
CN(C(=O)c1ccccc1)c1cc(N(C)c2ccc3c(c2)CCc2ccc(C(=O)NCCN4CCOCC4)cc2C3=O)ccc1F,cell-free assay,,competition with immobilised ligand,1 µM,remaining binding,100%
CCCS(=O)(=O)Nc1ccc(F)c(C(=O)c2c[nH]c3ncc(-c4ccc(Cl)cc4)cc23)c1F,enzyme activity,inhibitor,,1 µM,inhibition,< 20%
COc1cccc2c(NCc3ccccc3)nc(-n3c(N)nc4ccccc43)nc12,target engagement in cells,inhibitor,chemoproteomics,20 mM,inhibition,-14.5%
O=C(NCc1ncc(C(F)(F)F)cc1Cl)c1ccc2c(c1)C1(CCS(=O)(=O)CC1)[C@H](C1CC1)N2S(=O)(=O)c1ccc(F)cc1,cell-free assay,,competition with immobilised ligand,1 µM,remaining binding,56%
